# What was measured:
# [1] = test system: Pseudomonas aeruginosa; test: Ratio of gentamicin MIC to compound MIC for Pseudomonas aeruginosa FNSST 982; type: functional
# [2] = test system: Aeromonas hydrophila; test: Antibacterial activity against Aeromonas hydrophila FNSST 014 after 18 to 24 hrs by two-fold broth microdilution assay; type: functional
# How it was run: (§1)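 CLSI two-fold broth microdilution was used. Compounds were dissolved in DMSO, brought to 10 mg/mL in medium, then serially diluted in Mueller Hinton broth over 400–0.09 µg/mL. Overnight MHB cultures were diluted to 10^6 CFU/mL, and 10 µL was added per well. Plates were incubated 18–24 h at 37 °C, then 0.2 mg/mL INT was added for 30 min at 37 °C. MIC was the lowest concentration with no visible growth or pink colour, triplicate.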
# [3] = test system: Pseudomonas aeruginosa; test: Antibacterial activity against Pseudomonas aeruginosa FNSST 982 after 18 to 24 hrs by two-fold broth microdilution assay; type: functional; how it was run: as §1
# [4] = test system: Klebsiella pneumoniae; test: Antibacterial activity against Klebsiella pneumoniae FNSST 011 after 18 to 24 hrs by two-fold broth microdilution assay; type: functional; how it was run: as §1
# [5] = test system: Escherichia coli; test: Antibacterial activity against Escherichia coli FNSST 982 after 18 to 24 hrs by two-fold broth microdilution assay; type: functional; how it was run: as §1
# [6] = test system: Clostridium perfringens; test: Antibacterial activity against Clostridium perfringens FNSST 4999 after 18 to 24 hrs by two-fold broth microdilution assay; type: functional
# How it was run: (§2)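 CLSI two-fold broth microdilution. Compounds dissolved in DMSO, 10 mg/mL stock, serially diluted to 400–0.09 µg/mL in Mueller Hinton broth. Wells inoculated with 10^6 CFU/mL bacteria and incubated 18–24 h at 37 °C. 0.2 mg/mL INT added for 30 min. MIC taken as the lowest concentration with no visible growth or pink colour. Triplicate.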
# [7] = test system: Staphylococcus aureus; test: Antibacterial activity against Staphylococcus aureus ATCC 25923 after 18 to 24 hrs by two-fold broth microdilution assay; type: functional; how it was run: as §1
# [8] = test system: Enterococcus faecalis; test: Antibacterial activity against Enterococcus faecalis ATCC 29212 after 18 to 24 hrs by two-fold broth microdilution assay; type: functional; how it was run: as §1
# [9] = test system: Bacillus cereus; test: Antibacterial activity against Bacillus cereus ATCC 11778 after 18 to 24 hrs by two-fold broth microdilution assay; type: functional; how it was run: as §1
# [10] = test system: Aspergillus fumigatus; test: Antifungal activity against Aspergillus fumigatus FNSST 3833 assessed as diameter of zone of inhibition at 250 ug/disc after 72 hrs by disc diffusion method; type: functional; settings: FNSST 3833, 72 h, read-out: DIZ
# How it was run: (§3)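 Fungi were grown overnight at 30 °C in Sabouraud dextrose broth to 10^4 cfu/mL, and 100 µL was spread on Sabouraud dextrose agar. 6 mm discs carried 250 µg (25 µL of a 10 mg/mL stock in 96% ethanol), with ethanol as the negative control. Incubation was at 30 °C for 48 h (yeast) or 72 h (molds). Zone diameter was read including the disc, in triplicate, mean ± SE.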
# [11] = test system: Talaromyces funiculosus; test: Antifungal activity against Penicillium funiculosum FNSST 3724 assessed as diameter of zone of inhibition at 250 ug/disc after 72 hrs by disc diffusion method; type: functional; settings: FNSST 3724, 72 h, read-out: DIZ; how it was run: as §3
# [12] = test system: Aeromonas hydrophila; test: Antibacterial activity against Aeromonas hydrophila FNSST 014 assessed as diameter of zone of inhibition at 250 ug/disc after 24 hrs by disc diffusion method; type: functional; settings: FNSST 014, 24 h, read-out: DIZ
# How it was run: (§4)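 Bacteria were grown overnight at 37 °C in TSB to about 10^6 cfu/mL, and 100 µL was spread on Mueller Hinton agar. Sterile 6 mm discs were each loaded with 25 µL of a 10 mg/mL stock in 96% ethanol, giving 250 µg/disc. Ethanol served as the negative control. Plates were incubated 24 h at 37 °C. Inhibition zone diameter was measured including the disc, in triplicate, as mean ± SE.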
# [13] = test system: Pseudomonas aeruginosa; test: Antibacterial activity against Pseudomonas aeruginosa FNSST 982 assessed as diameter of zone of inhibition at 250 ug/disc after 24 hrs by disc diffusion method; type: functional; settings: FNSST 982, 24 h, read-out: DIZ; how it was run: as §4
# [14] = test system: Klebsiella pneumoniae; test: Antibacterial activity against Klebsiella pneumoniae FNSST 011 assessed as diameter of zone of inhibition at 250 ug/disc after 24 hrs by disc diffusion method; type: functional; settings: FNSST 011, 24 h, read-out: DIZ; how it was run: as §4
# [15] = test system: Escherichia coli; test: Antibacterial activity against Escherichia coli FNSST 982 assessed as diameter of zone of inhibition at 250 ug/disc after 24 hrs by disc diffusion method; type: functional; settings: FNSST 982, 24 h, read-out: DIZ; how it was run: as §4
# [16] = test system: Clostridium perfringens; test: Antibacterial activity against Clostridium perfringens FNSST 4999 assessed as diameter of zone of inhibition at 250 ug/disc after 24 hrs by disc diffusion method; type: functional; settings: FNSST 4999, 24 h, read-out: DIZ
# How it was run: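 Disc diffusion per CLSI: 100 µL of 10^6 cfu/mL bacterial suspension spread on Mueller Hinton agar. 6 mm discs loaded with 25 µL of 10 mg/mL compound stock in 96% ethanol (250 µg/disc); ethanol as negative control. Incubated 24 h at 37 °C. Inhibition zone diameter measured in mm including the disc, triplicate, reported as mean ± SE.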
# [17] = test system: Staphylococcus aureus; test: Antibacterial activity against Staphylococcus aureus ATCC 25923 assessed as diameter of zone of inhibition at 250 ug/disc after 24 hrs by disc diffusion method; type: functional; settings: ATCC 25923, 24 h, read-out: DIZ; how it was run: as §4
# [18] = test system: Enterococcus faecalis; test: Antibacterial activity against Enterococcus faecalis ATCC 29212 assessed as diameter of zone of inhibition at 250 ug/disc after 24 hrs by disc diffusion method; type: functional; settings: ATCC 29212, 24 h, read-out: DIZ; how it was run: as §4
# [19] = test system: Bacillus cereus; test: Antibacterial activity against Bacillus cereus ATCC 11778 assessed as diameter of zone of inhibition at 250 ug/disc after 24 hrs by disc diffusion method; type: functional; settings: ATCC 11778, 24 h, read-out: DIZ; how it was run: as §4
# [20] = test system: Candida albicans; test: Antifungal activity against Candida albicans ATCC 10231 assessed as diameter of zone of inhibition at 250 ug/disc after 48 hrs by disc diffusion method; type: functional; settings: ATCC 10231, 48 h, read-out: DIZ; how it was run: as §3
# [21] = test system: Pseudomonas aeruginosa; test: Antibacterial activity against GIM-1 expressing Pseudomonas aeruginosa isolate 197 after 18 to 24 hrs by two-fold broth microdilution assay; type: functional; how it was run: as §1
# [22] = test system: Acinetobacter baumannii; test: Antibacterial activity against SIM-1 expressing Acinetobacter baumannii isolate 170 after 18 to 24 hrs by two-fold broth microdilution assay; type: functional; how it was run: as §2
# [23] = test system: Escherichia coli; test: Antibacterial activity against […] expressing Escherichia coli isolate 235 after 18 to 24 hrs by two-fold broth microdilution assay; type: functional; how it was run: as §2
# [24] = test system: Escherichia coli; test: Antibacterial activity against TEM-1/SHV-12 expressing Escherichia coli isolate 237 after 18 to 24 hrs by two-fold broth microdilution assay; type: functional; how it was run: as §2
# [25] = test system: Escherichia coli; test: Antibacterial activity against […] expressing Escherichia coli isolate 4024 after 18 to 24 hrs by two-fold broth microdilution assay; type: functional; how it was run: as §2
# [26] = test system: Aeromonas caviae; test: Antibacterial activity against TEM-1/CTX-M-15 expressing Aeromonas caviae isolate 260 after 18 to 24 hrs by two-fold broth microdilution assay; type: functional; how it was run: as §1
# [27] = test system: Aeromonas caviae; test: Antibacterial activity against […] expressing Aeromonas caviae isolate 258 after 18 to 24 hrs by two-fold broth microdilution assay; type: functional; how it was run: as §1
# [28] = test system: Aeromonas hydrophila; test: Antibacterial activity against TEM-1/SHV-12 expressing Aeromonas hydrophila isolate 268 after 18 to 24 hrs by two-fold broth microdilution assay; type: functional; how it was run: as §1
# [29] = test system: Kluyvera intermedia; test: Antibacterial activity against TEM-1/SHV-12/[…] expressing Enterobacter intermedius isolate 243 after 18 to 24 hrs by two-fold broth microdilution assay; type: functional; how it was run: as §1
# [30] = test system: Enterobacter cloacae; test: Antibacterial activity against CTX-15 expressing Enterobacter cloacae isolate 51 after 18 to 24 hrs by two-fold broth microdilution assay; type: functional
# [31] = test system: Enterobacter cloacae; test: Antibacterial activity against TEM-1/CTX-M-15 expressing Enterobacter cloacae isolate 62 after 18 to 24 hrs by two-fold broth microdilution assay; type: functional
# [32] = test system: Enterobacter cloacae; test: Antibacterial activity against TEM-1/SHV-12 expressing Enterobacter cloacae isolate 306 after 18 to 24 hrs by two-fold broth microdilution assay; type: functional
# [33] = test system: Klebsiella pneumoniae; test: Antibacterial activity against TEM-1/SHV-12 expressing Klebsiella pneumoniae isolate 303 after 18 to 24 hrs by two-fold broth microdilution assay; type: functional; how it was run: as §1
# [34] = test system: Stenotrophomonas maltophilia; test: Antibacterial activity against […] expressing Stenotrophomonas maltophilia isolate 125 after 18 to 24 hrs by two-fold broth microdilution assay; type: functional; how it was run: as §1
# [35] = test system: Aeromonas hydrophila; test: Antibacterial activity against Aeromonas hydrophila FNSST 014 assessed as diameter of zone of inhibition at 15 ug/disc after 24 hrs by disc diffusion method; type: functional, organism-based
# How it was run: (§5)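 Gentamicin 15 µg disc run as positive control in CLSI disc diffusion. Lawn of 100 µL of 10^6 cfu/mL bacteria on Mueller Hinton agar, incubated 24 h at 37 °C. Zone diameter measured in mm including the 6 mm disc, triplicate, mean ± SE.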
# [36] = test system: Pseudomonas aeruginosa; test: Antibacterial activity against Pseudomonas aeruginosa FNSST 982 assessed as diameter of zone of inhibition at 15 ug/disc after 24 hrs by disc diffusion method; type: functional, organism-based; how it was run: as §5
# [37] = test system: Klebsiella pneumoniae; test: Antibacterial activity against Klebsiella pneumoniae FNSST 011 assessed as diameter of zone of inhibition at 15 ug/disc after 24 hrs by disc diffusion method; type: functional, organism-based; how it was run: as §5
# [38] = test system: Escherichia coli; test: Antibacterial activity against Escherichia coli FNSST 982 assessed as diameter of zone of inhibition at 15 ug/disc after 24 hrs by disc diffusion method; type: functional, organism-based; how it was run: as §5
# [39] = test system: Clostridium perfringens; test: Antibacterial activity against Clostridium perfringens FNSST 4999 assessed as diameter of zone of inhibition at 15 ug/disc after 24 hrs by disc diffusion method; type: functional, organism-based; how it was run: as §5
# [40] = test system: Staphylococcus aureus; test: Antibacterial activity against Staphylococcus aureus ATCC 25923 assessed as diameter of zone of inhibition at 15 ug/disc after 24 hrs by disc diffusion method; type: functional, organism-based; how it was run: as §5
# [41] = test system: Enterococcus faecalis; test: Antibacterial activity against Enterococcus faecalis ATCC 29212 assessed as diameter of zone of inhibition at 15 ug/disc after 24 hrs by disc diffusion method; type: functional, organism-based; how it was run: as §5
# [42] = test system: Bacillus cereus; test: Antibacterial activity against Bacillus cereus ATCC 11778 assessed as diameter of zone of inhibition at 15 ug/disc after 24 hrs by disc diffusion method; type: functional, organism-based; how it was run: as §5
compound,measurement,setting,value
O/N=C/c1nccn1Cc1ccccc1,Ratio,[1],5
same,MIC,[2],25 µg/mL
same,MIC,[3],12.5 µg/mL
same,MIC,[4],25 µg/mL
same,MIC,[5],25 µg/mL
same,MIC,[6],50 µg/mL
same,MIC,[7],6.25 µg/mL
same,MIC,[8],6.25 µg/mL
same,MIC,[9],6.25 µg/mL
same,zone of inhibition at 250 µg/disc,[10],11.5 mm
same,zone of inhibition at 250 µg/disc,[11],17.6 mm
same,zone of inhibition at 250 µg/disc,[12],10.1 mm
same,zone of inhibition at 250 µg/disc,[13],17.9 mm
same,zone of inhibition at 250 µg/disc,[14],15.8 mm
same,zone of inhibition at 250 µg/disc,[15],17.3 mm
same,zone of inhibition at 250 µg/disc,[16],15.9 mm
same,zone of inhibition at 250 µg/disc,[17],10.8 mm
same,zone of inhibition at 250 µg/disc,[18],14.9 mm
same,zone of inhibition at 250 µg/disc,[19],17.5 mm
same,zone of inhibition at 250 µg/disc,[20],17.2 mm
GENTAMICIN,MIC,[21],> 8 µg/mL
same,MIC,[22],16 µg/mL
same,MIC,[23],16 µg/mL
same,MIC,[24],8 µg/mL
same,MIC,[25],64 µg/mL
same,MIC,[26],32 µg/mL
same,MIC,[27],12.8 µg/mL
same,MIC,[28],4 µg/mL
same,MIC,[29],2 µg/mL
same,MIC,[30],128 µg/mL
same,MIC,[31],4 µg/mL
same,MIC,[32],256 µg/mL
same,MIC,[33],32 µg/mL
same,MIC,[34],2 µg/mL
same,MIC,[2],8 µg/mL
same,MIC,[3],64 µg/mL
same,MIC,[4],8 µg/mL
same,MIC,[5],32 µg/mL
same,MIC,[6],0.5 µg/mL
same,MIC,[7],1 µg/mL
same,MIC,[8],4 µg/mL
same,MIC,[9],4 µg/mL
same,inhibition zone (IZ),[35],12.6 mm
same,inhibition zone (IZ),[36],9.2 mm
same,inhibition zone (IZ),[37],18.2 mm
same,inhibition zone (IZ),[38],11.5 mm
same,inhibition zone (IZ),[39],21.7 mm
same,inhibition zone (IZ),[40],23.9 mm
same,inhibition zone (IZ),[41],14.6 mm
same,inhibition zone (IZ),[42],18.2 mm

# From ChEMBL document CHEMBL3091449, “Synthesis and antimicrobial profile of N-substituted imidazolium oximes and their monoquaternary salts against multidrug resistant bacteria” (2013)
